From ChEMBL document CHEMBL3232995, “Synthesis and evaluation of effective photoaffinity probe molecule of furospinosulin-1, a hypoxia-selective growth inhibitor” (Bioorg Med Chem, 2014)
Calls of active or inactive are those of the source. The rule behind the calls is not given here.

Key:
DU-145 [1] = experiment: Antiproliferative activity against human DU145 cells under hypoxia condition assessed as growth inhibition at 10 to 100 uM after 24 hrs by MTT assay; type: functional, cell-based
Procedure, shortened: (§1)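 DU145 human prostate cancer cells kept in RPMI 1640 with 10% heat-inactivated FBS and kanamycin (50 µg/ml), 5% CO2, 37 °C. Seeded at 1 × 10⁴ cells/well. Held 4 h normoxic, then 12 h under 1% O2/5% CO2/94% N2 to induce hypoxia genes. Compound then added and plates kept a further 24 h hypoxic. Read-out by MTT, with inhibition as percent of parallel negative controls.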

DU-145 [2] = experiment: Antiproliferative activity against human DU145 cells under normoxia condition assessed as growth inhibition at 10 to 100 uM after 24 hrs by MTT assay; type: functional, cell-based
Procedure, shortened: (§2)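 DU145 cells were grown in RPMI 1640 with heat-inactivated 10% FBS and kanamycin (50 µg/ml) under humidified 5% CO2 at 37 °C and seeded at 1 × 10⁴ cells/well. Growth under normoxic conditions was measured by colorimetric MTT assay. Inhibition was taken relative to parallel negative controls.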

DU-145 [3] = experiment: Inhibition of transcription factor complex formation in hypoxia-induced human DU145 cells assessed as reduction in nuclear proteins and Sp1 oligonucleotide probe complex at 100 to 300 uM by EMSA; type: functional, cell-based
Procedure, shortened: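 Nuclear extracts were made from DU145 cells under normoxia or hypoxia. They were pre-incubated on ice for 20 min with compound (100 or 300 µM) in binding buffer: 10 mM Tris-HCl pH 7.5, 50 mM KCl, 5 mM MgCl2, 1 mM DTT, 1% glycerol, BSA, poly(dI-dC). Then 5'-biotinylated Sp1 oligonucleotide (4 fmol per 20 µL) was added for 15 min at room temperature. Complexes were resolved on 5% native PAGE in 0.5× TBE, blotted, and detected by streptavidin-HRP/ECL.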

DU-145 [4] = experiment: Antiproliferative activity against human DU145 cells under hypoxia condition assessed as growth inhibition at 3 to 30 uM after 24 hrs by MTT assay; type: functional, cell-based; procedure, shortened: as §1
CCRF S-180 [5] = experiment: Antitumor activity against mouse S180 cells allografted in ddY mouse assessed as tumor growth at 25 mg/kg, po administered once every 2 days for 2 weeks relative to control; settings: CCRF S-180, po
Mus musculus [6] = experiment: Toxicity in mouse S180 cells allografted in ddY mouse assessed as diarrhea at 5 to 25 mg/kg, po administered once every 2 days for 2 weeks relative to control; type: organism-based, CCRF S-180; set-up: dose 5-25 mg/kg, route oral; settings: in vivo
Procedure, shortened: (§3)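 Female ddY mice, 6 weeks old, received S180 sarcoma cells (1 × 10⁶ cells/body) subcutaneously in the right ventral flank. Dosing began one week after implantation: oral suspension in 1% CMC-Na, every other day for 2 weeks (7 doses). Tumors were excised and weighed to give the inhibition ratio against control. Four mice per group. Weight loss and diarrhea were watched throughout.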

Mus musculus [7] = experiment: Toxicity in mouse S180 cells allografted in ddY mouse assessed as weight loss at 5 to 25 mg/kg, po administered once every 2 days for 2 weeks relative to control; type: organism-based, CCRF S-180; set-up: dose 5-25 mg/kg, route oral; settings: in vivo; procedure, shortened: as §3
DU-145 [8] = experiment: Antiproliferative activity against human DU145 cells under hypoxia condition assessed as growth inhibition after 24 hrs by MTT assay; type: functional, cell-based; procedure, shortened: as §1
DU-145 [9] = experiment: Antiproliferative activity against normoxia-induced human DU145 cells assessed as growth inhibition after 24 hrs by MTT assay; type: functional, cell-based; procedure, shortened: as §2
CCRF S-180 [10] = experiment: Antitumor activity against mouse S180 cells allografted in ddY mouse assessed as tumor growth at 5 mg/kg, po administered once every 2 days for 2 weeks relative to control; settings: CCRF S-180, po
CCRF S-180 [11] = experiment: Antitumor activity against mouse S180 cells allografted in ddY mouse assessed as tumor growth at 10 mg/kg, po administered once every 2 days for 2 weeks relative to control; settings: CCRF S-180, po

SMILES | growth inhibition (GI) (DU-145 [1]) | growth inhibition (GI) (DU-145 [2]) | Activity (DU-145 [3]) | growth inhibition (GI) (DU-145 [4]) | further results
C#CCOC/C(C)=C/CC/C(C)=C/CC/C(C)=C/CC/C(C)=C/CCc1ccoc1 | Active | Active |  |  | 
C/C(=C\CC/C(C)=C/CCc1ccoc1)CC/C=C(\C)CC/C=C(\C)CCc1cn(CCCCCNC(=O)CSC[C@H](NC(=O)c2ccc(C(=O)c3ccccc3)cc2)C(=O)NCCOCCOCCOCCn2cc(CNC(=O)CCCC[C@@H]3SC[C@@H]4NC(=O)N[C@@H]43)nn2)nn1 |  |  | inactive | inactive | 
C#CC/C(C)=C/CC/C(C)=C/CC/C(C)=C/CC/C(C)=C/CCc1ccoc1 | Active | Active |  |  | 
C/C(=C\CC/C(C)=C/CCc1ccoc1)CC/C=C(\C)CC/C=C(\C)CCc1cn(CCOCCOCCNC(=O)CSC[C@H](NC(=O)c2ccc(C(=O)c3ccccc3)cc2)C(=O)NCCOCCOCCOCCn2cc(CNC(=O)CCCC[C@@H]3SC[C@@H]4NC(=O)N[C@@H]43)nn2)nn1 |  |  | Active | Active | 
CC(=O)OC/C(C)=C/CC/C(C)=C/CC/C(C)=C/CC/C(C)=C/CCc1ccoc1 | Active | Active |  |  | 
C/C(=C\CC/C(C)=C/CCc1ccoc1)CC/C=C(\C)CC/C=C(\C)CCc1cn(CCOCCOCCOCCNC(=O)CSC[C@H](NC(=O)c2ccc(C(=O)c3ccccc3)cc2)C(=O)NCCOCCOCCOCCn2cc(CNC(=O)CCCC[C@@H]3SC[C@@H]4NC(=O)N[C@@H]43)nn2)nn1 |  |  | Active | Active | 
CC(C)=CCC/C(C)=C/CC/C(C)=C/CC/C(C)=C/CCc1ccoc1 | Active | Active |  |  | 
CC#CCC/C(C)=C/CC/C(C)=C/CC/C(C)=C/CC/C(C)=C/CCc1ccoc1 | Active | Active |  |  | 
C/C(=C\CC/C(C)=C/CC/C(C)=C/CC/C(C)=C/CCc1ccoc1)CO | Active | Active |  |  | 
C/C(=C\CC/C(C)=C/CCc1ccoc1)CC/C=C(\C)CC/C=C(\C)CCc1cn(CCCNC(=O)CSC[C@H](NC(=O)c2ccc(C(=O)c3ccccc3)cc2)C(=O)NCCOCCOCCOCCn2cc(CNC(=O)CCCC[C@@H]3SC[C@@H]4NC(=O)N[C@@H]43)nn2)nn1 |  |  | inactive | inactive | 
C#CCC/C(C)=C/CC/C(C)=C/CC/C(C)=C/CC/C(C)=C/CCc1ccoc1 | Active | Active |  |  | level, % of control at 25 mg/kg (CCRF S-180 [5]): 11%; Activity (Mus musculus [6]): Non-toxic; Activity (Mus musculus [7]): Non-toxic; growth inhibition (GI) (DU-145 [8]): Dose-dependent effect; growth inhibition (GI) (DU-145 [9]): Dose-dependent effect; level, % of control at 5 mg/kg (CCRF S-180 [10]): 45%; level, % of control at 10 mg/kg (CCRF S-180 [11]): 26%
